Test results: ChEMBL document CHEMBL5058577, “EUbOPEN Chemogenomics Library 2 (Multiplex)” (2022)

System: Fibroblast
Experiment: Multiplex assay against human fibroblast
Format: toxicity, cell-based
In short: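 Four dyes were applied at seeding to live cells: Hoechst33342, BioTracker Green Microtubule Cytoskeleton Dye, MitoTracker Red and Annexin V Alexa Fluor 680. Imaging after compound addition used a CQ1 microscope at 37°C and 5% CO2. CellPathfinder machine-learning gating then sorted cells into Hoechst high-intensity objects or normal cells, normal cells into healthy, pyknosed or fragmented nuclei, and pyknosed cells into mitotic or apoptotic, with tubulin, mitochondrial-mass and membrane-permeability phenotypes given as per cents of healthy-nucleus cells.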

[1] = 12 h, 1 µM, compound concentration 1 uM, replicate 1
[2] = 12 h, 1 µM, compound concentration 1 uM, replicate 2
[3] = 12 h, 10 µM, compound concentration 10 uM, replicate 1
[4] = 12 h, 10 µM, compound concentration 10 uM, replicate 2
[5] = 24 h, 1 µM, compound concentration 1 uM, replicate 1
[6] = 24 h, 1 µM, compound concentration 1 uM, replicate 2
[7] = 24 h, 10 µM, compound concentration 10 uM, replicate 1
[8] = 24 h, 10 µM, compound concentration 10 uM, replicate 2
[9] = 48 h, 1 µM, compound concentration 1 uM, replicate 1
[10] = 48 h, 1 µM, compound concentration 1 uM, replicate 2
[11] = 48 h, 10 µM, compound concentration 10 uM, replicate 1
[12] = 48 h, 10 µM, compound concentration 10 uM, replicate 2

In the case of `CCCCC1=NC2(CCCC2)C(=O)N1Cc1ccc(-c2ccccc2-c2nnn[nH]2)cc1` [IRBESARTAN], the “Population Apoptotic (%)” value [1] is reported as 40%, the “Population Fragmented Nuclei (%)” value [1] is reported as 14% and the “Population Healthy Nuclei (%)” value [1] is reported as 67%. For the same molecule, the “Population Hoechst High Intensity Objects (%)” value [1] was 1%, the “Population Membrane Permeable-Phenotype (%)” value [1] was 0% and the “Population Mitochondria Different-Phenotype (%)” value [1] was 5%. For the same molecule, the “Population Mitotic Cells (%)” value [1] was 59%, the “Population Normal (%)” value [1] was 98% and the “Population Pyknosed Nuclei (%)” value [1] was 17%. For the same molecule, the “Population Tubulin-Different-Phenotype (%)” value [1] was 28%, the “Total Cell Count” value [1] was 159 and the “Population Apoptotic (%)” value [2] was 38%. The “Population Fragmented Nuclei (%)” value [2] was 24%, the “Population Healthy Nuclei (%)” value [2] was 55% and the “Population Hoechst High Intensity Objects (%)” value [2] was 3%. The “Population Membrane Permeable-Phenotype (%)” value [2] was 7%, the “Population Mitochondria Different-Phenotype (%)” value [2] was 2% and the “Population Mitotic Cells (%)” value [2] was 61%. For the same molecule, the “Population Normal (%)” value [2] was 96%, the “Population Pyknosed Nuclei (%)” value [2] was 20% and the “Population Tubulin-Different-Phenotype (%)” value [2] was 43%. For the same molecule, the “Total Cell Count” value [2] was 187, the “Population Apoptotic (%)” value [3] was 60% and the “Population Fragmented Nuclei (%)” value [3] was 11%. For the same molecule, the “Population Healthy Nuclei (%)” value [3] was 74%, the “Population Hoechst High Intensity Objects (%)” value [3] was 3% and the “Population Membrane Permeable-Phenotype (%)” value [3] was 3%. The “Population Mitochondria Different-Phenotype (%)” value [3] was 4%, the “Population Mitotic Cells (%)” value [3] was 40% and the “Population Normal (%)” value [3] was 96%. The “Population Pyknosed Nuclei (%)” value [3] was 13%, the “Population Tubulin-Different-Phenotype (%)” value [3] was 37% and the “Total Cell Count” value [3] was 151. The “Population Apoptotic (%)” value [4] was 45%, the “Population Fragmented Nuclei (%)” value [4] was 32% and the “Population Healthy Nuclei (%)” value [4] was 48%. The “Population Hoechst High Intensity Objects (%)” value [4] was 7%, the “Population Membrane Permeable-Phenotype (%)” value [4] was 12% and the “Population Mitochondria Different-Phenotype (%)” value [4] was 3%. For the same molecule, the “Population Mitotic Cells (%)” value [4] was 54%, the “Population Normal (%)” value [4] was 92% and the “Population Pyknosed Nuclei (%)” value [4] was 18%. For the same molecule, the “Population Tubulin-Different-Phenotype (%)” value [4] was 53%, the “Total Cell Count” value [4] was 129 and the “Population Apoptotic (%)” value [5] was 47%. For the same molecule, the “Population Fragmented Nuclei (%)” value [5] was 19%, the “Population Healthy Nuclei (%)” value [5] was 69% and the “Population Hoechst High Intensity Objects (%)” value [5] was 2%. For the same molecule, the “Population Membrane Permeable-Phenotype (%)” value [5] was 1%, the “Population Mitochondria Different-Phenotype (%)” value [5] was 3% and the “Population Mitotic Cells (%)” value [5] was 52%. The “Population Normal (%)” value [5] was 97%, the “Population Pyknosed Nuclei (%)” value [5] was 10% and the “Population Tubulin-Different-Phenotype (%)” value [5] was 22%. The “Total Cell Count” value [5] was 170, the “Population Apoptotic (%)” value [6] was 31% and the “Population Fragmented Nuclei (%)” value [6] was 25%. The “Population Healthy Nuclei (%)” value [6] was 57%, the “Population Hoechst High Intensity Objects (%)” value [6] was 3% and the “Population Mitochondria Different-Phenotype (%)” value [6] was 0%. For the same molecule, the “Population Mitotic Cells (%)” value [6] was 68%, the “Population Normal (%)” value [6] was 96% and the “Population Pyknosed Nuclei (%)” value [6] was 16%. For the same molecule, the “Population Tubulin-Different-Phenotype (%)” value [6] was 40%, the “Total Cell Count” value [6] was 183 and the “Population Apoptotic (%)” value [7] was 56%. For the same molecule, the “Population Fragmented Nuclei (%)” value [7] was 9%, the “Population Healthy Nuclei (%)” value [7] was 74% and the “Population Hoechst High Intensity Objects (%)” value [7] was 1%. For the same molecule, the “Population Membrane Permeable-Phenotype (%)” value [7] was 3%, the “Population Mitochondria Different-Phenotype (%)” value [7] was 7% and the “Population Mitotic Cells (%)” value [7] was 44%. The “Population Normal (%)” value [7] was 98%, the “Population Pyknosed Nuclei (%)” value [7] was 16% and the “Population Tubulin-Different-Phenotype (%)” value [7] was 37%. The “Total Cell Count” value [7] was 155, the “Population Apoptotic (%)” value [8] was 45% and the “Population Fragmented Nuclei (%)” value [8] was 36%. For the same molecule, the “Population Healthy Nuclei (%)” value [8] was 47%, the “Population Hoechst High Intensity Objects (%)” value [8] was 2% and the “Population Membrane Permeable-Phenotype (%)” value [8] was 8%. For the same molecule, the “Population Mitochondria Different-Phenotype (%)” value [8] was 5%, the “Population Mitotic Cells (%)” value [8] was 55% and the “Population Normal (%)” value [8] was 97%. For the same molecule, the “Population Tubulin-Different-Phenotype (%)” value [8] was 60%, the “Total Cell Count” value [8] was 125 and the “Population Apoptotic (%)” value [9] was 60%. For the same molecule, the “Population Fragmented Nuclei (%)” value [9] was 21%, the “Population Healthy Nuclei (%)” value [9] was 69% and the “Population Hoechst High Intensity Objects (%)” value [9] was 3%. For the same molecule, the “Population Membrane Permeable-Phenotype (%)” value [9] was 0%, the “Population Mitochondria Different-Phenotype (%)” value [9] was 4% and the “Population Mitotic Cells (%)” value [9] was 40%. For the same molecule, the “Population Normal (%)” value [9] was 96%, the “Population Pyknosed Nuclei (%)” value [9] was 8% and the “Population Tubulin-Different-Phenotype (%)” value [9] was 31%. For the same molecule, the “Total Cell Count” value [9] was 173, the “Population Apoptotic (%)” value [10] was 55% and the “Population Fragmented Nuclei (%)” value [10] was 31%. For the same molecule, the “Population Healthy Nuclei (%)” value [10] was 58%, the “Population Hoechst High Intensity Objects (%)” value [10] was 2% and the “Population Membrane Permeable-Phenotype (%)” value [10] was 2%. The “Population Mitochondria Different-Phenotype (%)” value [10] was 1%, the “Population Mitotic Cells (%)” value [10] was 44% and the “Population Normal (%)” value [10] was 97%. The “Population Pyknosed Nuclei (%)” value [10] was 10%, the “Population Tubulin-Different-Phenotype (%)” value [10] was 39% and the “Total Cell Count” value [10] was 178. For the same molecule, the “Population Apoptotic (%)” value [11] was 61%, the “Population Fragmented Nuclei (%)” value [11] was 14% and the “Population Healthy Nuclei (%)” value [11] was 66%. The “Population Hoechst High Intensity Objects (%)” value [11] was 2%, the “Population Membrane Permeable-Phenotype (%)” value [11] was 1% and the “Population Mitochondria Different-Phenotype (%)” value [11] was 5%. The “Population Mitotic Cells (%)” value [11] was 38%, the “Population Normal (%)” value [11] was 97% and the “Population Pyknosed Nuclei (%)” value [11] was 18%. The “Population Tubulin-Different-Phenotype (%)” value [11] was 38%, the “Total Cell Count” value [11] was 141 and the “Population Apoptotic (%)” value [12] was 37%. For the same molecule, the “Population Fragmented Nuclei (%)” value [12] was 37%, the “Population Healthy Nuclei (%)” value [12] was 48% and the “Population Hoechst High Intensity Objects (%)” value [12] was 0%. For the same molecule, the “Population Membrane Permeable-Phenotype (%)” value [12] was 3%, the “Population Mitochondria Different-Phenotype (%)” value [12] was 1% and the “Population Mitotic Cells (%)” value [12] was 62%. For the same molecule, the “Population Normal (%)” value [12] was 99%, the “Population Pyknosed Nuclei (%)” value [12] was 13% and the “Population Tubulin-Different-Phenotype (%)” value [12] was 58%. For the same molecule, the “Total Cell Count” value [12] was 117.
